Source: PubChem
Compounds with a hit are over-represented: about 12% of the library has one in this group of screens.
L major viab – Leishmania major promastigote growth inhibition, primary screen | Leishmania major promastigotes, resazurin fluorescence viability | inhibition, % at 10 µM | hit rate 9% among 200,000 | AID 1063, 2008;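 also: promastigotes grown with compound for 44 hours at 28 °C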
Wee1 degr inh – Wee1 degradation inhibitors, primary screen, cell-based, HeLa, Wee1K328M-luciferase, luminescence; hit rate 1.2% among 220,000; reporter increase, % at 5 µM; AID 1321, 2008; HeLa Luc-Wee1K328M stability; 100% = proteasome inhibitor MG132 effect; Wee1-like protein kinase (Homo sapiens), P30291;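 active = activation above the mean of all tested compounds plus 3 SD, set per screening run, cut at about 8.8% in these data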;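 also: cells exposed to compound for 20 h before luminescence read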
Rad51 HR inh – human RAD51 strand exchange inhibitors, primary screen, biochemical, fluorescence | inhibition, % at 10 µM | hRad51 DNA strand exchange, fluorescence dequenching | DNA repair protein RAD51 homolog 1 (Homo sapiens), Q06609 | hit rate 0.085% among 200,000;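 active = inhibition above 40% at the single screening dose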
Target sequence (Q06609 whole entry, looked up): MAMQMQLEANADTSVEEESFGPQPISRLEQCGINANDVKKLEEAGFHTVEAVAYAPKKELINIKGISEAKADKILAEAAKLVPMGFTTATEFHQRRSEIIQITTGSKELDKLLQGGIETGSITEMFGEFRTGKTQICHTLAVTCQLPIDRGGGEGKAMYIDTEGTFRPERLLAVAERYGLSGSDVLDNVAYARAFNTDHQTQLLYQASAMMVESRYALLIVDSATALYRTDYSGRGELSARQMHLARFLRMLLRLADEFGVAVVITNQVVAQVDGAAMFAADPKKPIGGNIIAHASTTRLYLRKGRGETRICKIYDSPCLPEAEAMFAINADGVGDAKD
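Material: human Rad51–ssDNA filaments; Probe or stimulus: labelled 47-mer dsDNA for strand exchange; Doses: single 10 µM dose; Incubation: 37 °C 15-min filament assembly, 30-min compound preincubation, 15-min exchange; Technique: FRET fluorescence dequenching, excitation 485 nm, emission 520 nm; Measure: Fluorescence-based percent inhibition, control- and blank-normalised; Benchmarks: plate control and blank wells.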
Arbovirus inh – antivirals against arbovirus infection, primary screen, cell-based, full library, 10K replicate subset; arbovirus infection cell-based antiviral screen; inhibition, % at 10 µM; hit rate 0.37% among 200,000; in the data active = inhibition above about 30%
CHOP inhibitor – inhibitors of CHOP promoter induction, primary screen, cell-based, unfolded protein response, luciferase reporter. CHO-K1 CHOP-promoter luciferase, tunicamycin-induced, 15-18 h. inhibition, % at 10 µM. hit rate 3.8% among 220,000;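 active = compounds that reduced the stress-induced luciferase reporter signal by more than about 70% of percent inhibition, limit read from the data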
PKD1 inh – inhibitors of human PKD1 kinase, biochemical, fluorescence polarization; Serine/threonine-protein kinase D1 (Homo sapiens), Q15139; PKD1 kinase fluorescence polarization assay; inhibition, % (concentration not given with the values); hit rate 0.056% among 200,000
Of the large screens only hits and unclear results are named; the others gave an inactive call. Rule as the data show it, unless noted: active = inhibition above about 50%; inactive = the rest.

Cc1nn(Cc2ccc(Cl)cc2)c(C)c1NC(=O)c1cc(-c2ccco2)on1	none (no result: Rad51 HR inh)
Cc1ccc(OCc2nc(-c3cccs3)no2)c([N+](=O)[O-])c1	none
COC(=O)Nc1ccc(S(=O)(=O)N2c3ccccc3CCC2C)cc1 (stereo not drawn)	L major viab 100 (no result: CHOP inhibitor)
COc1ccc(Nc2nnc(SCC3CCCO3)s2)cc1 (stereo not drawn)	none
CC[n+]1oc(-c2ccccc2)cc1C	none
COc1cc(/C=N/NC(=Nc2ccc(C)cc2)c2nc3ccccc3s2)ccc1O	CHOP inhibitor 74
CC1CC(NC(=O)CCn2c(=O)oc3ccccc32)CC(C)(C)C1 (stereo not drawn)	L major viab 99.4
O=C1c2ccccc2C(=O)C12OC2c1ccc(Cl)cc1Cl (stereo not drawn)	CHOP inhibitor 88
CC1c2c([nH]c3ccccc23)CCC1C(=O)O (stereo not drawn)	none
CC(=O)Oc1c(-c2ccco2)oc2ccccc2c1=O	none
NNc1nc(Nc2ccccc2)nc(N2CCCCC2)n1	L major viab 100
C/C(CC(=O)N1CCCC1)=N\NC(=O)c1cc2ccccc2cc1O	Wee1 degr inh 12 (no result: L major viab, Rad51 HR inh, Arbovirus inh, PKD1 inh)
O=C(Nc1ccccc1C(=O)Nc1nncs1)c1ccccc1	none (no result: L major viab, Arbovirus inh, PKD1 inh)
COCC(=O)Nc1cc(C)c2c(=O)oc3ccccc3c2n1	none (no result: Rad51 HR inh)
COc1ccc(N/C=C2\CCc3ccccc3C2=O)cc1	CHOP inhibitor 83
Cc1ccc(CN(Cc2ccco2)C(=S)NCC(=O)NCc2cccnc2)cc1	none
CCC(=O)N1CCc2cc(S(=O)(=O)N3CCc4ccccc4C3)ccc21	none
CC(Cc1ccccc1)NC(=O)c1cc([N+](=O)[O-])ccc1Cl (stereo not drawn)	none (no result: L major viab, Arbovirus inh, PKD1 inh)
c1ccc(Nc2nc(-c3cccnc3)cs2)nc1	none
COc1ccc2c(c1)c1nnc(SCC(=O)N3CCCCC3C)nc1n2C (stereo not drawn)	L major viab 85
Cc1sc2nc(-c3ccccn3)[nH]c(=O)c2c1-c1ccccc1	L major viab 99.4
CN(c1ccccc1)S(=O)(=O)c1cccc(C(=O)NNC(=O)c2ccccc2)c1	none
Cc1cc(CNC(=O)CC2C(=O)NCCN2CC(C)(C)C)nn1C (stereo not drawn)	none (no result: Rad51 HR inh)
Cc1c(Cl)ccc2c(C(=O)NC(C)c3ccncc3)cc(-c3ccncc3)nc12 (stereo not drawn)	CHOP inhibitor 79
O=C(Nc1ccc(F)cc1)NC1(C(=O)NCc2ccco2)CCCCC1	L major viab 82.4
O=[N+]([O-])c1cc2c(cc1/C=N/Nc1nc(N3CCCC3)nc(N3CCCC3)n1)OCO2	L major viab 76
CSCCC(NS(=O)(=O)c1ccc(F)cc1)C(=O)NCc1ccc(S(N)(=O)=O)cc1 (stereo not drawn)	none (no result: L major viab, Arbovirus inh, PKD1 inh)
CC1(C)Oc2ccc3ccc(=O)oc3c2-c2cn[nH]c21	PKD1 inh 89.9
Cc1ccc(C(=O)Nc2nc(C)c(C(=O)Nc3ccc4c(c3)CCC4)s2)cc1	Wee1 degr inh 9.8
N#CC1=C(N)NC(SCc2ccc(Cl)cc2)=C(C#N)C12CCCCC2	L major viab 99
CCOC(=O)C1=C(C)NC(SCC(N)=O)=C(C#N)C1c1cccs1 (stereo not drawn)	none
S=C1SCN(Cc2cccnc2)CN1Cc1cccnc1	none (no result: L major viab, Arbovirus inh, PKD1 inh)
COc1ccc(CNc2ccc(C)c(C)c2)cc1	none (no result: Rad51 HR inh)
CC(C)(C)NC(=O)COc1ccc(CNCCc2ccccc2)cc1	L major viab 86.7
CC1(c2ccc(C#N)cc2)NC(=O)N(CC(=O)Nc2cc(S(=O)(=O)N3CCOCC3)ccc2Cl)C1=O (stereo not drawn)	none
O=C(O)CN(c1ccccc1)S(=O)(=O)c1cc(C(F)(F)F)cc(C(F)(F)F)c1	none
CCc1ccc(NC(=O)c2ccccc2SC)cc1	none
S=C(NNc1nc(Nc2ccccc2)nc(N2CCCCC2)n1)NC1CCCCC1	CHOP inhibitor 83
CCN(CC)S(=O)(=O)c1cc(NS(=O)(=O)c2c(Cl)cccc2Cl)ccc1C	none (no result: Rad51 HR inh)
O=[N+]([O-])c1ccc(/C=N/NC(=S)Nc2ccc(Cl)cc2Cl)s1	none (no result: L major viab, Arbovirus inh, PKD1 inh)
O=C(Cn1cc2c(n1)CCCCC2)Nc1ccccc1Br	none (no result: L major viab, Arbovirus inh, PKD1 inh)
Cn1c(=O)c2c(nc(SCCN3CCOCC3)n2Cc2ccc(F)cc2)n(C)c1=O	none
O=C(CN1CC(=O)Nc2ccccc21)NCCc1ccc(Cl)cc1Cl	none
Cn1c(/C=N/Nc2nc3ccccc3[nH]2)nc2ccccc21	L major viab 101
COc1cc2nc(C3CCC3)nc(N3CCN(c4ccccc4OC)CC3)c2cc1OC	L major viab 58 (no result: Rad51 HR inh)
